T cruzi growth-1: inhibitors of T. cruzi proliferation | AID 624255 | 77,000 compounds, 5.9% hits | inhibition, % at 8.34 µM | T. cruzi beta-gal in NIH3T3, GalScreen luminescence, 90 h;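 active = mean inhibition above about 93%, with at least 55% of replicates each passing it, limit read from the data, passing the limit was not always enough; inconclusive = only one of those two conditions holds; inactive = neither condition holds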
IDH1 mut inh: blocks human IDH1 R132H reductase activity; diaphorase/resazurin fluorescence, 60 min; O75874; 70,000 compounds, 0.18% hits; AID 624101; inhibition, % at 10 µM; in the data active = inhibition above about 34%; inconclusive = no clear call, values can overlap the other calls; inactive = below about 11%
Target sequence (O75874 whole entry R132H): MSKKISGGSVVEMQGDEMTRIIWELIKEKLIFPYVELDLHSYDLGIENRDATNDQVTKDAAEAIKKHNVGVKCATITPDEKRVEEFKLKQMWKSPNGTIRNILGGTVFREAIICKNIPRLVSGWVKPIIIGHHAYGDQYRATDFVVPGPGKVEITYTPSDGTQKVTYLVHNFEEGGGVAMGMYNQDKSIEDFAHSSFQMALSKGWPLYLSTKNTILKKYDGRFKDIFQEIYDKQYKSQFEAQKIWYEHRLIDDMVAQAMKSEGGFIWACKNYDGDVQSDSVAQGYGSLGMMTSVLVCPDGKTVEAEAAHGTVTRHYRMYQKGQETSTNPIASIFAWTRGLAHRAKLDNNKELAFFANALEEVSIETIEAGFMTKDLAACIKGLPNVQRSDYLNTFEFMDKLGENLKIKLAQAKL
KDM4C inh: KDM4C (human) demethylase inhibition | 96,000 compounds, 0.15% hits | GST-KDM4C 2-372, H3K9me3 peptide, LANCE TR-FRET | Q9H3R0 | AID 720574 | inhibition, % at 12.5 µM;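 active = mean replicate inhibition above about 25%, with at least 55% of replicates also reaching it, limit read from the data, passing the limit was not always enough; inconclusive = only one of those two conditions met; inactive = neither condition met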
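Test system – GST-tagged GASC-1 (JMJD2C) catalytic fragment, aa 2-372 · Medium – HEPES buffer, pH 7.5, plus ascorbate · Reagent – H3K9me3 peptide with Fe(II)/2OG · Compound – one test concentration per compound · Timing – 30 min reaction, 60 min detection, RT · Technique – TR-FRET with Eu antibody and ULight streptavidin, EDTA stop · Read-out basis – inhibition from TR-FRET ratio decrease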
T cruzi growth-2: inhibitors of T. cruzi proliferation; shares compounds with T cruzi growth-1; T. cruzi beta-gal in NIH3T3, GalScreen luminescence, 90 h; inhibition, % at 8.35 µM; 5,600 compounds, 72% hits; AID 651739;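 active = mean replicate inhibition above about 95% and at least 55% of replicates individually reaching it, limit read from the data; inconclusive = only one of the two criteria is met; inactive = neither criterion is met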
T cruzi growth-3: blocks T. cruzi growth in NIH3T3 host cells | 5,600 compounds, 21% hits | AID 651740 | shares compounds with T cruzi growth-1 | inhibition, % at 2.09 µM | T. cruzi beta-gal in NIH3T3, GalScreen luminescence, 90 h;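 active = mean inhibition above about 95%, with at least 55% of replicates also reaching it, limit read from the data; inconclusive = meets just one of the two conditions; inactive = meets neither condition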
NIH3T3 tox: NIH/3T3 (mouse) viability loss; 5,600 compounds, 14% hits; AID 651742; cytotoxicity (signal decrease), % at 8.35 µM; NIH/3T3 viability, CellTiter-Glo ATP luminescence, 90 h; shares compounds with T cruzi growth-1;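 active = mean signal decrease across replicates above about 35% based on untreated-well scatter, with enough replicates individually passing, limit read from the data; inconclusive = no rule stated though some were filed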
NIH3T3 tox 2: cytotoxicity in mouse NIH/3T3 fibroblasts | shares compounds with T cruzi growth-1 | NIH/3T3 viability, CellTiter-Glo ATP luminescence, 90 h | inhibition, % at 24.9 µM | 5,600 compounds, 56% hits | AID 651744;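 active = mean loss of cell viability signal at or above a set limit, and enough replicates individually reaching it; inconclusive = meets only the mean limit or only the replicate share; inactive = meets neither condition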
Large screens that a line does not name were inactive (follow-up assays come after a bar, where shown). The sample as a whole holds a higher share of hits than the screen did.

CCCC#Cc1ccc2c(c1)O[C@@H](CN(C)Cc1cncnc1)[C@H](C)CN([C@H](C)CO)S2(=O)=O	none
C[C@@H]1CN([C@H](C)CO)S(=O)(=O)c2ccc(-c3cccc(F)c3)cc2O[C@@H]1CN(C)S(=O)(=O)c1ccc(F)cc1	T cruzi growth-1 98 (no result: IDH1 mut inh) | T cruzi growth-2 100 | T cruzi growth-3 inactive | NIH3T3 tox 47 | NIH3T3 tox 2 47
C[C@@H]1CN([C@@H](C)CO)C(=O)c2cc(-c3ccncc3)cnc2O[C@H]1CN(C)Cc1ccc(Oc2ccccc2)cc1	T cruzi growth-1 93.6 | T cruzi growth-2 101.7 | T cruzi growth-3 inactive | NIH3T3 tox 40.7 | NIH3T3 tox 2 104.4
Cc1ccc(-c2ccc3c(c2)O[C@H](CN(C)C(=O)Nc2ccccc2)[C@H](C)CN([C@@H](C)CO)S3(=O)=O)cc1	none (no result: T cruzi growth-1)
CSc1cccc(NC(=O)CN(c2ccc3c(c2)OCCO3)S(C)(=O)=O)c1	none (no result: T cruzi growth-1, KDM4C inh)
C[C@@H]1CCCCO[C@H](CN(C)C(=O)Nc2ccc(C(F)(F)F)cc2)[C@@H](C)CN([C@H](C)CO)C(=O)c2cc(NS(=O)(=O)c3ccc(F)cc3)ccc2O1	T cruzi growth-1 100.0 | T cruzi growth-2 109.3 | T cruzi growth-3 inactive | NIH3T3 tox inactive | NIH3T3 tox 2 inactive
CCCC#Cc1ccc2c(c1)O[C@H](CN(C)Cc1cncnc1)[C@H](C)CN([C@H](C)CO)S2(=O)=O	none
C[C@@H]1CN([C@H](C)CO)C(=O)c2cc(NC(=O)Cc3ccccc3)ccc2O[C@@H](C)CCCCO[C@@H]1CN(C)Cc1ccc(Cl)c(Cl)c1	none (no result: IDH1 mut inh)
COc1ccccc1C(NC(C)=O)c1c(O)ccc2ccccc12 (stereo unspecified)	none (no result: T cruzi growth-1, KDM4C inh)
C[C@@H]1CN([C@@H](C)CO)C(=O)c2c(c3ccccc3n2C)-c2ccccc2CO[C@H]1CN(C)C(=O)Nc1ccnc(N2CCOCC2)c1	none (no result: T cruzi growth-1, IDH1 mut inh)
CCCC#Cc1ccc2c(c1)O[C@@H](CN(C)C(=O)c1ccccc1F)[C@H](C)CN([C@@H](C)CO)S2(=O)=O	T cruzi growth-1 111.8 | T cruzi growth-2 103.5 | T cruzi growth-3 inactive | NIH3T3 tox inactive | NIH3T3 tox 2 84.9
Cc1cc(C)cc(N(CC(=O)Nc2ccc(Br)c(Cl)c2)S(C)(=O)=O)c1	none (no result: T cruzi growth-1, KDM4C inh)
CCOC(=O)c1c(NC(=O)C2CC(c3cccc(Br)c3)=NO2)sc(C)c1C (stereo unspecified)	none (no result: T cruzi growth-1, KDM4C inh)
CCCC#Cc1ccc([C@@H]2[C@@H](CO)N3CCCCN(S(=O)(=O)CC)C[C@@H]23)cc1	T cruzi growth-1 102 (no result: IDH1 mut inh) | T cruzi growth-2 inactive | T cruzi growth-3 inactive | NIH3T3 tox inactive | NIH3T3 tox 2 35
C[C@H](CO)N1C[C@H](C)[C@@H](CN(C)Cc2ccccc2)Oc2cc(C#Cc3ccccn3)ccc2S1(=O)=O	none
COCC(=O)N1CC[C@H]2[C@@H]1c1cc(-c3cccc(F)c3)ccc1N(C)[C@H]2CO	none (no result: IDH1 mut inh)
CC(C)CC#Cc1ccc2c(c1)O[C@H](CN(C)S(=O)(=O)c1ccc(F)cc1)[C@H](C)CN([C@H](C)CO)S2(=O)=O	none (no result: T cruzi growth-1)
Cc1noc(C)c1NC(=O)N1C[C@@H](O)COC[C@H]2O[C@H](CC(=O)NCC3CC3)CC[C@@H]21	T cruzi growth-1 101.1 (no result: IDH1 mut inh) | T cruzi growth-2 inactive | T cruzi growth-3 inactive | NIH3T3 tox inactive | NIH3T3 tox 2 inactive
C[C@H]1CN([C@@H](C)CO)C(=O)c2cc(C#Cc3ccccc3F)cnc2O[C@@H]1CN(C)C(=O)c1ccc2c(c1)OCO2	T cruzi growth-1 124.8 (no result: IDH1 mut inh) | T cruzi growth-2 110.3 | T cruzi growth-3 inactive | NIH3T3 tox inactive | NIH3T3 tox 2 36.7
Cc1ccc(S(=O)(=O)Nc2ccc3c(c2)C(=O)N([C@H](C)CO)C[C@H](C)[C@H](CN(C)S(=O)(=O)c2ccc(Cl)cc2)OCCCC[C@H](C)O3)cc1	T cruzi growth-1 112 (no result: IDH1 mut inh) | T cruzi growth-2 100 | T cruzi growth-3 107 | NIH3T3 tox inactive | NIH3T3 tox 2 inactive
O=C(CCCCCCC(=O)Nc1ccccc1O)NN=C1CCCCCCC1	none (no result: T cruzi growth-1, KDM4C inh)

Screening results: PubChem, Broad Institute
